Data from ChEMBL document CHEMBL1143310, “Design, synthesis, and biological evaluation of fluorinated analogues of salicylihalamide” (J Med Chem, 2009).
Calls of active or inactive are those of the source. The rule behind the calls is not given here.

Assays:
[1] = Inhibition of proton transport activity of V-ATPase in pig adrenal chromaffin granule membrane by fluorescent quenching measurement; design: species or system Sus scrofa
How it was run: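 Porcine adrenal chromaffin granule membranes (50 µg protein) in 0.3 M sucrose, 40 mM KCl, 5 mM tricine, pH 8.0, with ACMA and valinomycin, preincubated 10 min at 37 °C. Compound added in DMSO (0.1% final), 3 min at 37 °C. MgATP added for 2 min, then FCCP. ACMA fluorescence quenching read. Activity taken as % of DMSO control, in triplicate with SD. IC50 derived graphically from log-concentration plots.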

[2] = tested on: COS-7; experiment: Inhibition of V-ATPase activity in african green monkey COS7 cells assessed as increase in luminal pH of lysosomes at 1 uM after 5 hrs by fluorescent microscopy; assay type: cell-based; details: Chlorocebus aethiops
How it was run: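 COS-7 cells grown in DMEM with 10% FCS at 37 °C in 5% CO2 on poly-L-lysine coverslips overnight. Compound added at 1 µM final for 5 h at 37 °C. Cells then loaded 1 min with LysoSensor Green DND-189 (1 µM final) and washed with HBSS. Lysosomal fluorescence imaged by microscopy with a cooled CCD camera. Duplicate experiments.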

[3] = Inhibition of V-ATPase activity in bovine […] chromaffin granule membrane; design: species or system Bos taurus
[4] = Cytotoxicity against human NCI60 cells; assay type: functional
[5] = Cytotoxicity against african green monkey COS7 cells at 1 uM after 5 hrs by trypan blue exclusion test; assay type: cell-based; details: chlorocebus aethiops, cos-7, 5 h
How it was run: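 COS-7 cells were cultured on poly-L-lysine coverslips and exposed to compound at 1 µM final for 5 h at 37 °C. Intact or treated cells were soaked in PBS with 0.3% trypan blue. Viability was judged by dye exclusion under bright-field and phase-contrast microscopy.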

[6] = Cytotoxicity against human melanoma cells; assay type: functional; details: Melanoma cell

| Compound | IC50 [1] [nM] | Activity [2] | IC50 [3] [nM] | GI50 [4] [nM] | Activity [5] | GI50 [6] [nM] |
| --- | --- | --- | --- | --- | --- | --- |
| CC/C=C\C=C/C(=O)N/C=C/C[C@H]1C[C@@H](O)[C@@H](C)C/C=C/Cc2ccc(F)c(O)c2C(=O)O1 [4-19F-SALICYLIHALAMIDE A] | 2 | Active |  |  |  |  |
| CC/C=C\C=C/C(=O)N/C=C\C[C@H]1C[C@@H](O)[C@@H](C)C/C=C/Cc2ccc(F)c(O)c2C(=O)O1 [4-19F-SALICYLIHALAMIDE B] | 10 | Active |  |  |  |  |
| CC/C=C\C=C/C(=O)N/C=C/C[C@H]1C[C@@H](O)[C@@H](C)C/C=C/Cc2cccc(O)c2C(=O)O1 [SALICYLIHALAMIDE A] | < 1 | Active | 1 | 15 | Non-toxic | 7 |
| CC/C=C\C=C/C(=O)N/C=C\C[C@H]1C[C@@H](O)[C@@H](C)C/C=C/Cc2cccc(O)c2C(=O)O1 [SALICYLIHALAMIDE B] | 30 | Active |  |  | Non-toxic |  |
